Source: ChEMBL document CHEMBL1143636, “A series of bisaryl imidazolidin-2-ones has shown to be selective and orally active 5-HT2C receptor antagonists” (Bioorg Med Chem Lett, 2005)
Active and inactive are the calls of the source. The calls are words filed in the database; no cut-off is given here.

Legend:
[1] = target: 5-hydroxytryptamine receptor 2A (Homo sapiens, UniProt P28223); test: Binding affinity for human 5-hydroxytryptamine 2A receptor expressed in HEK 293 cells using [3H]ketanserin; format: cell-based, HEK293
5-hydroxytryptamine receptor 2A, sequence (P28223 whole entry): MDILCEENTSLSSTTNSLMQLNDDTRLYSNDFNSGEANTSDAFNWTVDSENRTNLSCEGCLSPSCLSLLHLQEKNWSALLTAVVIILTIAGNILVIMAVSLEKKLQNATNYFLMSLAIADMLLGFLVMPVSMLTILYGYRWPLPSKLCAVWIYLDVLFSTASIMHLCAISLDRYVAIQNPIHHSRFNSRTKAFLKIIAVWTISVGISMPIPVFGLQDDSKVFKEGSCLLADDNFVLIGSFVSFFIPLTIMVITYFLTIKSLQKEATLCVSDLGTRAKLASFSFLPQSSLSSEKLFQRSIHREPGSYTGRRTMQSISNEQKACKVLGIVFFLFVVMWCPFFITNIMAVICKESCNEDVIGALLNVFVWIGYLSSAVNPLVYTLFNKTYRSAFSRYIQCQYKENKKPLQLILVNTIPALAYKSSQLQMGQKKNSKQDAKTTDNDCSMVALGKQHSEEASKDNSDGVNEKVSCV

[2] = target: 5-hydroxytryptamine receptor 2B (Homo sapiens, UniProt P41595); test: Binding affinity for human 5-hydroxytryptamine 2B receptor expressed in HEK 293 cells using [3H]5-HT; format: cell-based, HEK293
5-hydroxytryptamine receptor 2B, sequence (P41595 whole entry): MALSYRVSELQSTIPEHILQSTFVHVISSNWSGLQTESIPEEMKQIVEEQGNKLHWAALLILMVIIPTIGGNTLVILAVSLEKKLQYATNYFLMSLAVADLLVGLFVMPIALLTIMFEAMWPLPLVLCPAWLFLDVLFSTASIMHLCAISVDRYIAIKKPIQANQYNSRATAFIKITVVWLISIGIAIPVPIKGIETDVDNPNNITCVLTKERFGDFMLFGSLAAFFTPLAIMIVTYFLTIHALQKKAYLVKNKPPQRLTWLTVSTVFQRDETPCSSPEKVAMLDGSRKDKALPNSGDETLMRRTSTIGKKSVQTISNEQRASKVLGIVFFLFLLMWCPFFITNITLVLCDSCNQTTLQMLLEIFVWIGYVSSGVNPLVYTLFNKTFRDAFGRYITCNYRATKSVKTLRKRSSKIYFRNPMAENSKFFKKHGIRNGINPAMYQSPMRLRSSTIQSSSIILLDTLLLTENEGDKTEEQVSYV

[3] = target: T1, 5-hydroxytryptamine receptor 2C (Homo sapiens, UniProt P28335); test: Binding affinity for human 5-hydroxytryptamine 2C receptor expressed in HEK 293 cells using [3H]mesulergine; format: cell-based, HEK293
T1 sequence (P28335 whole entry): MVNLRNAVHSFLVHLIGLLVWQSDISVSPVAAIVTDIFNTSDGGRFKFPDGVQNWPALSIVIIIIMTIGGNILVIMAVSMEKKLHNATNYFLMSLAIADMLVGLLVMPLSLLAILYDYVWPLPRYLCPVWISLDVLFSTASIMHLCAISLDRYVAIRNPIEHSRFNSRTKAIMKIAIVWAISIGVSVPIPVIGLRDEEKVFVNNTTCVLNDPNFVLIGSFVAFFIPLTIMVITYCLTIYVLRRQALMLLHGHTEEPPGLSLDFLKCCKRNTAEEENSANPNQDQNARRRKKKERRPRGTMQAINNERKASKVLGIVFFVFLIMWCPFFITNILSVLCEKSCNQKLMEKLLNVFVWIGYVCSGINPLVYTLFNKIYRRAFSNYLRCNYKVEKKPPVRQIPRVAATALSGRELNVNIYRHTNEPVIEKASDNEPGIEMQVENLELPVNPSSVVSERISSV

[4] = In vivo clearance in rat was determined; format: ADME, organism-based
Rattus norvegicus [5] = test: Percentage reversal at 10 mg/kg po of mCPP (7 mg/kg i.p.) induced hypolocomotion; format: functional
How it was run: (§1)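 Rats were given the test compound orally at 10 mg/kg. mCPP, a 5-HT2C agonist, was given at 7 mg/kg ip 20 min before testing to induce hypolocomotion. The read-out was the percentage reversal of mCPP-induced hypolocomotion.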

Rattus norvegicus [6] = test: Percentage reversal at 10 mg/kg po of mCPP (7 mg/kg i.p.) induced hypolocomotion; in active; format: functional, organism-based; design: dose 10 mg/kg; how it was run: as §1
Rattus norvegicus [7] = test: Dose of compound required to reverse mCPP (7 mg/kg i.p.) induced hypolocomotion by 50%; format: functional
How it was run: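 In rats, hypolocomotion was induced with the 5-HT2C agonist mCPP at 7 mg/kg ip, given 30 min pretest. The value is the compound dose that reversed the mCPP-induced hypolocomotion by 50%.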

Rattus norvegicus [8] = test: Percentage reversal at 10 mg/kg po of mCPP (7 mg/kg i.p.) induced hypolocomotion; IA = in active; format: functional, organism-based; design: dose 10 mg/kg; how it was run: as §1

Ki [1]	Ki [2]	Ki [3]	clearance [4]	SMILES	Reversal (Rattus norvegicus [5])	Reversal (Rattus norvegicus [6])	ID50 (Rattus norvegicus [7])	Reversal (Rattus norvegicus [8])
631 nM	316 nM	0.794 nM	45 mL/min/kg	COc1ccc(N2CCN(c3ccc(Cl)c(Cl)c3)C2=O)cc1OCCN1CCCCC1	75%			
> 5010 nM	316 nM	3.16 nM		COc1ccc(N2CCN(c3ccc(Cl)c(Cl)c3)C2=O)cc1OCCN1CCOCC1	7%			
> 10000 nM	> 6310 nM	398 nM		O=C1N(c2ccc(OCc3ccccn3)nc2)CCN1c1ccc(Cl)c(Cl)c1				
501 nM		1.26 nM		COc1ccc(N2CCN(c3ccc(Cl)c(Cl)c3)C2=O)cc1OCCN(C)C		inactive		
> 10000 nM	1260 nM	1260 nM		COc1ccc(N2CCN(c3cccc(F)c3)C2=O)cc1OCCO				
1000 nM	158 nM	25.1 nM		O=C1N(c2ccc(OCCN3CCCCC3)nc2)CCN1c1ccc(Cl)c(Cl)c1				
2510 nM	1580 nM	3.98 nM		COc1ccc(N2CCN(c3cccc(F)c3)C2=O)cc1OCCN(C)C	40%			

The next lines start with the compound.

SMILES	Ki [1]	Ki [2]	Ki [3]	clearance [4]	Reversal (Rattus norvegicus [5])	Reversal (Rattus norvegicus [6])	ID50 (Rattus norvegicus [7])	Reversal (Rattus norvegicus [8])
COc1ccc(N2CCN(c3ccccc3)C2=O)cc1OCCN1CCCCC1	2510 nM	1260 nM	1.26 nM			inactive		
Cc1cc2c(cc1C(F)(F)F)N(C(=O)Nc1ccc(OCc3ccccn3)nc1)CC2							1 mg/kg	
Cc1cc2c(cc1C(F)(F)F)N(C(=O)Nc1ccc(Oc3cccnc3C)nc1)CC2 [SB-243213]							0.7 mg/kg	
COc1ccc(N2CCN(c3ccc(C)c(C(F)(F)F)c3)C2=O)cc1OCCN1CCOCC1	3160 nM	126 nM	7.94 nM			inactive		
COc1ccc(N2CCN(c3ccccc3Cl)C2=O)cc1OCCN1CCCCC1	3980 nM	> 7940 nM	31.6 nM					
COc1cc2c(cc1OCCN1CCCCC1)N(C(=O)/C=C/c1ccccc1Cl)CC2	398 nM	126 nM	0.631 nM		71%			
COc1ccc(N2CCN(c3ccc(C)c(C(F)(F)F)c3)C2=O)cc1OCCN1CCCCC1	398 nM	79.4 nM	2 nM			inactive		
COc1ccc(N2CCN(c3cccc(Cl)c3Cl)C2=O)cc1OCCN1CCCCC1	1580 nM	1260 nM	10 nM					inactive
COc1ccc(-n2ccn(-c3cccc(F)c3)c2=O)cc1OCCN1CCCCC1	> 1000 nM	2000 nM	6.31 nM			inactive		
COc1ccc(-n2ccn(-c3cc(F)cc(F)c3)c2=O)cc1OCCN1CCCCC1	> 10000 nM	> 7940 nM	7.94 nM					
COc1ccc(N2CC(=O)N(c3cccc(F)c3)C2=O)cc1OCCN1CCCCC1	> 10000 nM	> 6310 nM	50.1 nM					
COc1ccc(N2CCN(c3cccc(F)c3)C2=O)cc1OCCN1CCOCC1	> 6310 nM	794 nM	12.6 nM	> 120 mL/min/kg	10%			
Cc1cc2c(cc1Cl)N(C(=O)Nc1ccc(Oc3cccnc3C)nc1)CC2 [SB-242084]							2 mg/kg	
COc1ccc(N2CCN(c3cccc(F)c3)C2=O)cc1OCCN1CCCCC1	2000 nM	501 nM	1.58 nM	> 120 mL/min/kg	7%			
COc1ccc(N2CCN(c3cc(F)cc(F)c3)C2=O)cc1OCCN1CCCCC1	> 10000 nM	> 5010 nM	1 nM		40%			
